Source: paper PMC9298258 (Clinical Pharmacology and Therapeutics, 2021)

Legend:
[1] = Plasma PK of tirabrutinib in two phase I studies; type: in vivo; conditions: human, oral
[2] = Population PK model; type: in vivo, human
How it was run: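 Plasma drug was measured by validated LC-MS/MS with an isotopically labeled internal standard (LLOQ 1.0 ng/mL). Pooled data came from healthy and RA subjects in two phase I studies. The model was two-compartment with first-order absorption, lag time and relative bioavailability, with IIV on CL/F, Vc/F and ka. Fitting used NONMEM FOCE-I. Covariates were screened on CL/F, Vc/F and ka, and bootstrap gave CIs.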

[3] = molecular target: BTK (Homo sapiens, UniProt Q06187); experiment: BTK occupancy test in peripheral blood mononuclear cells; type: in vivo
BTK, sequence (Q06187 whole entry): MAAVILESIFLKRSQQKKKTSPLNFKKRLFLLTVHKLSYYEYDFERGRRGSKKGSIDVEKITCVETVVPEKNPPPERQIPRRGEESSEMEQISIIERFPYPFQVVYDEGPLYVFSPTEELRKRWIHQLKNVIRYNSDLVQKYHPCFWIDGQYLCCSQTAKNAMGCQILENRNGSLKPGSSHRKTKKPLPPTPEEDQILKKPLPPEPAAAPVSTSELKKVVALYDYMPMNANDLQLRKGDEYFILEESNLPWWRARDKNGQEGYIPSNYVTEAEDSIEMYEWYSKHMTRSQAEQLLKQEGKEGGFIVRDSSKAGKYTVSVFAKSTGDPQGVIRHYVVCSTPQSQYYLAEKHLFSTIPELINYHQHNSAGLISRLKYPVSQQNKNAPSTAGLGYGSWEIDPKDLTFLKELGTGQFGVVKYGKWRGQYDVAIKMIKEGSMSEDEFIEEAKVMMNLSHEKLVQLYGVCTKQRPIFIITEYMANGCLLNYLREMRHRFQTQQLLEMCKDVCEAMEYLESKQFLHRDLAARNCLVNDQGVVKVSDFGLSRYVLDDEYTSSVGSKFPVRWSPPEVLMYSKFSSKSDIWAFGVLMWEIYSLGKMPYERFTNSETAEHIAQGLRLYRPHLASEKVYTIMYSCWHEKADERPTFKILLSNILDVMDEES
How it was run: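 PBMC BTK occupancy measured by duplexed homogeneous TR-FRET, reading free and total BTK in the same well. LLOQ was 12 ng/mL; baselines below it were excluded. Study #1 used days 8 and 17, with day-8 predose as baseline. Study #2 sampled at baseline, days 1–7 and up to 120 h post-last-dose, or at PK timepoints. Covalent binding model with BTK-synthesis feedback (ksyn); NONMEM FOCE-I; bootstrap.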

[4] = test system: subjects with RA; experiment: Exploratory efficacy in study #2, part B; type: in vivo, human; conditions: 20 mg q.d.
How it was run: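 RA subjects in phase I part B were assessed at day 1 predose, week 2 and week 4. End points were plasma hsCRP and tender joint count 68 within the ACR core set. Each end point was regressed linearly against model-predicted time above 90% BTK occupancy over a 24-hour dosing interval.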

[5] = cited from earlier work
[6] = test system: murine collagen–induced arthritis model; conditions: cited from earlier work
[7] = test system: patients with RA; conditions: cited from earlier work
[8] = bootstrap (N = 1000) final model median estimate
[9] = final PopPK model estimate (RSE%)

## CC#CC(=O)N1CC[C@@H](n2c(=O)n(-c3ccc(Oc4ccccc4)cc3)c3c(N)ncnc32)C1 [tirabrutinib, Tirabrutinib]
[1]
  half-life: 6.2 to 7.3 h
[2]; [8]
  Absorption lag time: 0.465 h
  Absorption rate constant, ka: 0.811 h⁻¹
  Apparent oral clearance, CL/F: 62.5 L/h
  Apparent oral volume, Vc/F: 357 L
  IIV of CL/F: 27.1%
  IIV of Vc/F: 53.7%
  IIV of ka: 89.6%
  Influence of age on ka: –1.74
[2]; [9]
  Absorption lag time: 0.465 (1) h
  Absorption rate constant, ka: 0.800 (14) h^−1
  Apparent oral clearance, CL/F: 62.6 (4) L/h
  Apparent oral volume, Vc/F: 357 (7) L
  IIV of ka: 93.4 (13) %
[2]; final PopPK model estimate (RSE%), covariate exponent
  Influence of age on ka: –1.74 (26)
[3]; [8]
  Feedback rate constant on protein synthesis from BTK inhibition, ksyn: -0.0290 h⁻¹
[3]; final PK/PD model estimate (RSE%)
  Feedback rate constant on protein synthesis from BTK inhibition, ksyn: −0.0301 (59) h^−1
[3]; model and observed fBTK
  BTK suppression after multiple dosing: maintained through a 24‐hour dosing interval
[4]; week 4 visit
  change in TJC68: small numerical decrease
  change in hsCRP levels: small numerical decrease
[4]; exploratory efficacy analysis
  effects on disease-related outcomes: modest effects
[5]; 20-to-320 mg dose range
  dose proportionality of pharmacokinetics: dose‐proportional
[5]; patients with B-cell malignancies, 20 to 480 mg q.d.
  tolerability: generally well‐tolerated
[5]; phase I dose escalation study
  absorption following oral administration: rapidly absorbed
[6]
  arthritis severity and bone damage: dose‐dependent inhibition

## C=CC(=O)Nc1cccc(Nc2nc(Nc3ccc(OCCOC)cc3)ncc2F)c1 [spebrutinib]
[7]
  disease markers in patients with active RA: reduce disease markers

## C[C@H]1CN(C2COC2)CCN1c1ccc(Nc2cc(-c3ccnc(N4CCn5c(cc6c5CC(C)(C)C6)C4=O)c3CO)cn(C)c2=O)nc1 [fenebrutinib]
[7]
  efficacy in moderate-to-severe RA: comparable with adalimumab
[7]; subjects with RA
  BTK inhibition achieved by the efficacious doses: 90%
